Source: PubChem (Broad Institute)
This is a sample that favours compounds with a hit; in the whole collection about 1.2% have one here.
ARNT-TACC3 inh = disruptors of ARNT/TACC3 protein interaction, primary screen, biochemical, AlphaScreen, single concentration; Transforming acidic coiled-coil-containing protein 3 (Homo sapiens), Q9Y6A5; inhibition, % at 9.99 µM; AlphaScreen His-ARNT PAS-B/GST-TACC3 binding, luminescence; TACC3 fragment carries E629A point mutation; AID 623870, 2012; actives 0.66% (n = 390,000);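 active = mean inhibition of replicates at least 50% and at least half of replicates each reaching 50%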;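 also: 0% = complete ARNT plus TACC3 wells and 100% = ARNT alone without TACC3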
CAL PDZ FP-1 = untagged CAL PDZ binding inhibitors, primary screen, biochemical, fluorescence polarization, HTS | Golgi-associated PDZ and coiled-coil motif-containing protein (Homo sapiens), Q9HD26 | purified CAL PDZ, TMR-peptide fluorescence polarization, 1 h | inhibition, % at 24.9 µM | actives 0.92% (n = 300,000) | AID 602252, 2012;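 active = mean inhibition of at least 30% with at least half of replicates also reaching 30%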;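 also: 0% = DMSO neutral control and 100% = excess unlabeled competitor peptide PRC23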
CAL PDZ FP-2 = CAL PDZ peptide-binding inhibitors, primary screen, biochemical, fluorescence polarization, Cer-tagged CAL PDZ, HTS | Golgi-associated PDZ and coiled-coil motif-containing protein (Homo sapiens), Q9HD26 | purified CAL PDZ, TMR-peptide fluorescence polarization, 1 h | inhibition, % at 20 µM | actives 0.02% (n = 330,000);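 active = highest replicate inhibition of at least 40%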;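 also: plate controls were DMSO neutral control wells for no effect and unlabeled competitor peptide control wells for full effect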
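Test system: purified CerCALP PDZ construct; Compound dosing: one concentration, 20 µM compound; Also added: TMR-labelled reporter peptide T*-PRC34 bound in PDZ groove; Read-out: inhibition from polarization loss; Controls: unlabelled peptide and DMSO controls; Signal: FP readout, S and P plane fluorescence; Incubation: 1 h at RT.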
* = called active by the depositor; nt = no result given; + = active, no number.

SMILES | ARNT-TACC3 inh | CAL PDZ FP-1 | CAL PDZ FP-2
COc1cc(/C=N/Nc2nncn2/N=C/c2ccc(O)c(OC)c2)ccc1O | 51* | 2 | 1
COC(=O)[C@@H](NC(=O)c1ccccc1OC1CCN(S(C)(=O)=O)CC1)C(C)C | -2 | nt | 1
COc1ccc(-c2csc(=Nc3ccccc3)n2CCO)cc1 | 27 | nt | 0
Cc1ccc(-c2cc(C(F)(F)F)c(C#N)c(=O)[nH]2)cc1 | -11 | 1 | -3
COc1cccc(CNc2cnc3ccccc3c2)c1O | 20 | 2 | -2
CCc1ccc2nc(N(CCN(C)C)C(=O)c3ccc4ccccc4c3)sc2c1 | 3 | 69* | -2
CCN(CC)c1ccc(/C=N/NC(=S)NC)c(O)c1 | 60* | 0 | -4
O=C(C[C@@H]1CC[C@@H]2[C@H](COC[C@H](O)CN2Cc2cc(F)cc(F)c2)O1)NCc1cccc(F)c1 | 7 | nt | nt
C[C@@H]1CN([C@@H](C)CO)C(=O)c2cc(NC(=O)Cc3cn(C)c4ccccc34)ccc2O[C@@H]1CN(C)Cc1ccc(C(F)(F)F)cc1 | -3 | nt | nt
C[C@@H]1CCCCO[C@H](CN(C)C(=O)Nc2cccc3ccccc23)[C@@H](C)CN([C@@H](C)CO)C(=O)c2cc(NS(=O)(=O)c3cn(C)cn3)ccc2O1 | 12 | nt | nt
C[C@@H]1CN([C@@H](C)CO)C(=O)c2cccc(NS(C)(=O)=O)c2O[C@H]1CN(C)Cc1ccccc1 | 13 | nt | nt
COc1ccc(Cc2nnc(NC(=O)CS(=O)(=O)c3ccc(C)cc3)s2)cc1OC | nt | 2 | -1
CCC(=O)N1[C@H](CO)[C@@H](c2ccc(-c3ccccc3)cc2)[C@@H]1CNC(=O)COC | -4 | nt | nt
Cc1ccc(-c2nnc(-c3ccccc3)c(N3CCOCC3)n2)cc1 | 6 | -1 | 0
C[C@@H]1CCCCO[C@H](CN(C)C(=O)Cc2ccccc2)[C@H](C)CN([C@H](C)CO)C(=O)c2cc(NC(=O)c3ccccc3)ccc2O1 | -6 | nt | nt
CCn1cc(C(=O)N[C@H](C(=O)O)C(C)C)c(=O)c2cc3c(cc21)OCO3 | -31 | 46* | nt
COc1ccc(-c2cnc3c(c2)C(=O)N([C@H](C)CO)C[C@H](C)[C@@H](CN(C)Cc2cccnc2)O3)cc1 | -2 | nt | nt
C(=N\NC(=Nc1ccccc1)c1ccccn1)/c1ccccn1 | 87* | -3 | -1
CCOC(=O)c1ccc(NC(=S)NNC(=O)c2cc(-c3cccnc3)nc3ccccc23)cc1 | 10 | 49* | -2
CO[C@@H]1CN(C)C(=O)c2ccc(NS(=O)(=O)c3ccccc3Cl)cc2OC[C@H](C)NC[C@H]1C | 1 | nt | nt
O=C(Nc1nc(-c2ccccn2)cs1)C1CC1 | nt | -7 | -1
COc1ccc(O)c(/C=N/n2c(-c3ccco3)csc2=Nc2cccnc2)c1 | 62* | -2 | -2
CC(C)NC(=O)N(C)C[C@@H]1Oc2ccc(NS(=O)(=O)c3ccc(Cl)cc3)cc2CC(=O)N([C@@H](C)CO)C[C@H]1C | -18 | nt | nt
COc1ccc(S(=O)(=O)Nc2ccc3c(c2)C(=O)N([C@H](C)CO)C[C@H](C)[C@@H](CN(C)C(=O)C2CCCCC2)OCCCC[C@H](C)O3)cc1 | 16 | nt | nt
COc1ccc(OCC(=O)N/N=C/c2cccc3cccnc23)cc1 | 77* | nt | -2
SMILES | ARNT-TACC3 inh | CAL PDZ FP-1 | CAL PDZ FP-2
CC(C)N(Cc1ccccc1)C(=O)COC(=O)c1ccc2c(c1)OCCO2 | nt | -2 | -2
Cc1cc(C)nc(Nc2nc(-c3ccccc3)cs2)n1 | -1 | -4 | 2
COc1ccc(C(=O)NCC(=O)OCC(=O)NCc2ccco2)cc1 | -5 | 43* | 0
Cc1ccc(N2CCN(C(=S)Nc3ccccc3)CC2)cc1 | -1 | 86* | 0
CCOC(=O)Nc1nc(C)c(C(=O)c2ccc(Cl)cc2)s1 | 23 | -4 | nt
COCC(=O)N1C[C@H](C)[C@@H](OC)CN(C)C(=O)c2ccc(NS(C)(=O)=O)cc2OC[C@H]1C | -5 | nt | nt
COCCNC(=O)C[C@@H]1CC[C@@H](NS(=O)(=O)c2ccc(C)cc2)[C@H](CO)O1 | 3 | nt | nt
Cn1cccc1-c1cc(C(=O)O)[nH]n1 | -2 | 41* | 0
Cc1cccc(C)c1NC(=S)N(CCN(C)C)C(C)c1ccccn1 (stereo not given) | 45* | 12 | 0
COc1ccc(/C=N/Nc2nc(C(=O)O)cs2)cc1 | 45* | -1 | 0
